Structures are written as SMILES. The source made the active and inactive calls. The rule behind the calls is not given here.

In ChEMBL document CHEMBL1142117, “Triterpene saponins from Bacopa monnieri and their antidepressant effects in two mice models” (2007) one finds Activity data, which are given here for three compounds.

Assay [1] has as its system Mus musculus. Put plainly: Spontaneous motor activity in ICR mouse at 50 mg/kg, po. The class given is functional, organism-based. Further details: dose 50 mg/kg. The procedure, abridged: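 Locomotion of male ICR mice measured 1 h after day-5 oral dose (0.3% CMCNa suspension, daily for 5 days) with an automated activity meter in an open field (35 cm diameter); 3 min adaptation, then counts over 6 min; n=10; means ± SEM compared with vehicle by ANOVA/Dunnett.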

Assay [2] concerns Mus musculus. Put plainly: Antidepressant activity in ICR mouse assessed as reduction of immobility time at 50 mg/kg, po after 5 days by forced swimming test. More on the design: scale not given: the % may be the effect or the level left. The assay is classed as functional. In outline: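 Male ICR mice (18-22 g), housed a week on 12:12 h light-dark cycle; saponins suspended in 0.3% CMCNa, given orally once daily for 5 days; vehicle controls 5 days, fluoxetine (10 mg/kg) once on day 5. 1 h after last dose, mouse placed in water (24 °C, 10 cm deep) 6 min; immobility scored over final 4 min by blinded observer; n=10; means ± SEM, ANOVA/Dunnett.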

The test system of assay [3] is Mus musculus. The experiment in a line: Antidepressant activity in ICR mouse assessed as reduction of immobility time at 50 mg/kg, po after 5 days by tail suspension test. The class given is functional. Further details: scale not given: the % may be the effect or the level left. In outline: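 Male ICR mice (18-22 g); compounds in 0.3% CMCNa dosed orally daily for 5 days, fluoxetine (10 mg/kg) once on day 5, vehicle group 5 days. One hour after day-5 dose, mouse hung by tail from lever 30 cm high for 6 min; immobility in later 4 min recorded by observer; n=10; one-way ANOVA then Dunnett's t-test.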

Consider `CC(C)=CC1C[C@](C)(O)[C@@H]2[C@@H]3CC[C@@H]4[C@@]5(C)CC[C@H](O[C@@H]6OC[C@H](O)[C@H](O[C@@H]7O[C@H](CO)[C@@H](O)[C@H](O)[C@H]7O)[C@H]6O[C@@H]6O[C@@H](CO)[C@H](O)[C@H]6O)C(C)(C)[C@@H]5CC[C@@]4(C)[C@]34CO[C@@]2(C4)O1` (some centres undefined) [BACOPASIDE VII], for which, in the assay with Mus musculus [1], the result was inactive. Besides, the Activity in the assay with Mus musculus [2] is recorded as 20%; in the assay on Mus musculus [3], 8%.

For the compound `CC(C)=C[C@@H]1CO[C@]23C[C@@]4(CO2)[C@@H](CC[C@@H]2[C@@]5(C)CC[C@H](O[C@H]6OC[C@H](O)[C@H](O[C@H]7O[C@H](COS(=O)(=O)O)[C@@H](O)[C@H](O)[C@H]7O)[C@H]6O[C@@H]6O[C@@H](CO)[C@H](O)[C@H]6O)C(C)(C)[C@@H]5CC[C@]24C)[C@H]3[C@@]1(C)O` [BACOPASIDE I], the outcome in the assay on Mus musculus [1] was inactive. Moreover, the Activity is 75% in the assay with Mus musculus [2] and 61% with Mus musculus [3].

Turning to `CC(C)=C[C@@H]1CO[C@]23C[C@@]4(CO2)[C@@H](CC[C@@H]2[C@@]5(C)CC[C@H](O[C@H]6OC[C@H](O)[C@H](O[C@H]7O[C@H](CO)[C@H](O)[C@H](O)[C@H]7O)[C@H]6O[C@@H]6O[C@@H](CO)[C@H](O)[C@H]6O)C(C)(C)[C@@H]5CC[C@]24C)[C@H]3[C@@]1(C)O` [BACOPASAPONSIN C], the outcome with Mus musculus [1] was inactive. The figures for the Activity in the assay on Mus musculus [2] and with Mus musculus [3] were 63% and 47%, respectively.
